40 compounds from ChEMBL document CHEMBL1131141, “Novel 1,1,3-trioxo-2H,4H-thieno[3,4-e][1,2,4]thiadiazine derivatives as non-nucleoside reverse transcriptase inhibitors that inhibit human immunodeficiency virus type 1 replication” (J Med Chem, 1998) can be followed below.

Assay [1] relates to MT4. Nature of the assay: Dose required to reduce the viability of mock-infected cells by 50%, determined by MTT method. In kind it is functional. As to conditions: Homo sapiens. In short, it runs like this:
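Mock-infected MT-4 cells; value is the dose lowering cell viability by 50%, read out by MTT assay. Mean of at least two separate experiments.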

Assay [2] relates to MT4. Nature of the assay: Dose required to achieve 50% protection of MT-4 cells from HIV-1(IIIB) induced cytopathogenicity, determined by […] method. Format: functional, cell-based. The conditions noted are these: Homo sapiens. In outline: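 MT-4 cells infected with HIV-1(IIIB); value is the dose giving 50% protection against virus-induced cytopathogenicity, read out by MTT viability assay. Mean of at least two separate experiments.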

Assay [3] relates to Human immunodeficiency virus 1. Nature of the assay: Selectivity index was measured as the ratio of CC50(HIV-1) to that of EC50(HIV-1); SI Selectivity Index. Format: functional.
The nature of assay [4]: Selectivity index was measured as the ratio of CC50(HIV-1) to that of EC50(HIV-1). Format: functional.

As a reminder, the CC50 is the concentration giving 50% cytotoxicity. The term EC50 denotes the concentration giving half of the maximal effect. A higher EC50 goes with lower potency in that assay.

As to `N#CCN1C(=O)N(Cc2ccccc2)S(=O)(=O)c2cscc21`, the half-maximal cytotoxic concentration (CC50) in assay [1] worked out at 503 µM. In assay [2], the EC50 came to 900 nM. In addition, in assay [3], the SI is reported as 559.

On to `CCN1C(=O)N(Cc2ccccc2)S(=O)(=O)c2nn(C)cc21`, for which the cytotoxic concentration (CC50) in assay [1] was 321 µM. The compound also had an EC50 in assay [2] of over 321000 nM. Moreover, in assay [3], the SI is given as under 1.

`N#CCN1C(=O)N(Cc2cccc(Br)c2)S(=O)(=O)c2cscc21` had a 50% cytotoxic concentration (CC50) in assay [1] of 68.6 µM. In assay [2], this compound showed an EC50 of 90 nM. The SI in assay [3] was 762.

In the case of `CN1C(=O)N(Cc2c(Cl)cccc2Cl)S(=O)(=O)c2cscc21`, the midpoint of cytotoxicity in assay [1], the CC50, lay at 528 µM. Besides, the EC50 in assay [2] is over 528000 nM. In addition, the SI in assay [3] is given as under 1.

`N#CCN1C(=O)N(Cc2ccccc2)S(=O)(=O)c2ccsc21` had a cytotoxic concentration (CC50) in assay [1] of 219 µM. This compound also returned an EC50 in assay [2] of 3000 nM. Moreover, in assay [3], the SI is 73.

Compound `N#CCN1C(=O)N(Cc2ccccc2)S(=O)(=O)c2sc(Cl)cc21` registered a CC50 in assay [1] of 152 µM. The compound further showed an EC50 in assay [2] of 24500 nM. In assay [3], the SI is 6.

In assay [1], `CCN1C(=O)N(Cc2cccc(Cl)c2)S(=O)(=O)c2cscc21` yielded a cytotoxic concentration (CC50) of over 701 µM. Also, the concentration for a half-maximal effect (EC50) in assay [2] was found to be 2100 nM. In addition, the SI in assay [3] was over 334.

Regarding `CCN1C(=O)N(CCc2ccccc2)S(=O)(=O)c2cscc21`, the midpoint of cytotoxicity in assay [1], the CC50, lay at 330 µM. The EC50 in assay [2] amounted to 8600 nM. Further, the SI in assay [3] was determined as 38.

In assay [1], `O=C1N(Cc2ccccc2)c2sccc2S(=O)(=O)N1Cc1ccccc1` displayed a half-maximal cytotoxic concentration (CC50) of over 650 µM. A half-maximal response in assay [2] (EC50) required 8300 nM. Moreover, the SI in assay [3] is on record as over 78.

Take `CN1C(=O)N(Cc2ccccc2)S(=O)(=O)c2ccsc21`: the CC50 in assay [1] is over 811 µM. The half-maximal effective concentration (EC50) in assay [2] is over 811000 nM.

For `O=C1N(Cc2ccccc2Cl)c2cscc2S(=O)(=O)N1Cc1ccccc1`, in assay [1], the 50% cytotoxic concentration (CC50) was over 119 µM. This compound also showed a concentration for a half-maximal effect (EC50) in assay [2] of 100 nM. In assay [3], the SI is over 1190.

`Cc1cn([C@H]2C[C@H](N=[N+]=[N-])[C@@H](CO)O2)c(=O)[nH]c1=O` [ZIDOVUDINE]: the half-maximal cytotoxic concentration (CC50) in assay [1] was determined as 35.6 µM. In assay [2], the 50% effective concentration (EC50) came out at 0.7 nM. The SI in assay [4] came to 50600.

`CN1C(=O)N(Cc2cccc(Cl)c2)S(=O)(=O)c2cscc21` came in with a CC50 in assay [1] of over 729 µM. The EC50 in assay [2] worked out at 7600 nM. For the same compound, the SI in assay [3] is given as over 96.

`CCN1C(=O)N(Cc2c(Cl)cccc2Cl)S(=O)(=O)c2cscc21` gave a CC50 in assay [1] of 74.1 µM. The compound further displayed an EC50 in assay [2] of over 74100 nM. For the same compound, the SI in assay [3] is listed as under 1.

Regarding `CN1C(=O)N(Cc2ccccc2)S(=O)(=O)c2nn(C)cc21`, the CC50 in assay [1] was 498 µM. Further, in assay [2], the EC50 was over 498000 nM. The SI in assay [3] is under 1.

`CN1C(=O)N(Cc2ccccc2)S(=O)(=O)c2cscc21`: the 50% cytotoxic concentration (CC50) in assay [1] came to 528 µM. Also, the EC50 in assay [2] came out at 2700 nM. Further, in assay [3], the SI amounted to 196.

Turning to `O=C1N(Cc2ccc(Cl)cc2)c2cscc2S(=O)(=O)N1Cc1ccccc1`, half-maximal cytotoxicity in assay [1] (CC50) was put at 18.6 µM. This compound also yielded an EC50 in assay [2] of 1400 nM. Moreover, the SI in assay [3] stood at 13.

On to `N#CCN1C(=O)N(CCc2ccccc2)S(=O)(=O)c2cscc21`, for which, in assay [1], the midpoint of cytotoxicity, the CC50, lay at 40.3 µM. The compound also displayed a half-maximal effective concentration (EC50) in assay [2] of 3600 nM. In assay [3], the SI is on record as 11.

The compound `CCN1C(=O)N(Cc2ccccc2)S(=O)(=O)c2ccsc21` had a CC50 in assay [1] of 374 µM. The midpoint of the response in assay [2], the EC50, lay at 20500 nM. Further, the SI in assay [3] is reported as 18.

Regarding `CCOC(=O)CN1C(=O)N(Cc2ccccc2)S(=O)(=O)c2cscc21`, in assay [1], the 50% cytotoxic concentration (CC50) worked out at 130 µM. A half-maximal effect in assay [2] (EC50) was put at 7400 nM. Further, in assay [3], the SI came to 18.

In assay [1], `N#CCN1C(=O)N(Cc2cccc(Cl)c2)S(=O)(=O)c2cscc21` yielded a 50% cytotoxic concentration (CC50) of over 340 µM. In assay [2], this compound came in with a 50% effective concentration (EC50) of 90 nM. Further, the SI in assay [3] is recorded as over 3778.

Regarding `Cc1ccnc2c1NC(=O)c1cccnc1N2C1CC1` [NEVIRAPINE], the half-maximal cytotoxic concentration (CC50) in assay [1] stood at 683 µM. This compound came in with an EC50 in assay [2] of 30 nM. Further, the SI in assay [3] was 22800.

`N#CCN1C(=O)N(Cc2ccccn2)S(=O)(=O)c2cscc21` showed a CC50 in assay [1] of over 374 µM. For the same compound, in assay [2], it took 1100 nM to reach a half-maximal effect (EC50). Further, the SI in assay [3] is recorded as over 340.

As to `O=C1N(Cc2ccccc2)c2cc(Cl)sc2S(=O)(=O)N1Cc1ccccc1`, the cytotoxic concentration (CC50) in assay [1] is over 119 µM. Moreover, a half-maximal effect in assay [2] (EC50) was put at 4500 nM. Moreover, the SI in assay [3] was over 26.

As for `C#CCN1C(=O)N(Cc2cccc(Cl)c2)S(=O)(=O)c2cscc21`, the CC50 in assay [1] is 65.7 µM. For the same compound, the concentration for a half-maximal effect (EC50) in assay [2] came out at 100 nM. In addition, the SI in assay [3] was 657.

The compound `CCN1C(=O)N(Cc2ccccn2)S(=O)(=O)c2cscc21` yielded a CC50 in assay [1] of over 387 µM. The same compound yielded a concentration for a half-maximal effect (EC50) in assay [2] of 41400 nM. Also, in assay [3], the SI is over 9.

Turning to `CCCN1C(=O)N(Cc2ccccc2)S(=O)(=O)c2ccsc21`, the CC50 in assay [1] came to 403 µM. Moreover, in assay [2], the EC50 was over 403000 nM.

For `O=C1N(Cc2ccccc2)c2cscc2S(=O)(=O)N1Cc1ccccc1`, in assay [1], the CC50 was over 650 µM. This compound returned an EC50 in assay [2] of 2200 nM. In assay [3], the SI was over 296.

For `N#CCN1C(=O)N(Cc2cc(F)cc(F)c2)S(=O)(=O)c2cscc21`, in assay [1], the cytotoxic concentration (CC50) turned out to be 102 µM. In assay [2], this compound returned an EC50 of 300 nM. Besides, the SI in assay [3] is listed as 340.

As to `C#CCN1C(=O)N(Cc2ccccc2)S(=O)(=O)c2cscc21`, the 50% cytotoxic concentration (CC50) in assay [1] is over 376 µM. The compound also showed an EC50 in assay [2] of 1000 nM. Moreover, in assay [3], the SI is recorded as over 376.

With `CN1C(=O)N(Cc2ccccc2Cl)S(=O)(=O)c2cscc21`, in assay [1], the half-maximal cytotoxic concentration (CC50) came to 446 µM. The EC50 in assay [2] is over 446000 nM. Also, in assay [3], the SI is under 1.

As for `O=C1N(Cc2cccc(Cl)c2)c2cscc2S(=O)(=O)N1Cc1ccccc1`, in assay [1], the CC50 is over 119 µM. Also, the 50% effective concentration (EC50) in assay [2] was determined as 800 nM. The SI in assay [3] was over 149.

In assay [1], `CCN1C(=O)N(Cc2ccccc2Cl)S(=O)(=O)c2cscc21` displayed a half-maximal cytotoxic concentration (CC50) of 605 µM. The compound further yielded a concentration giving a half-maximal response (EC50) in assay [2] of 7300 nM. The SI in assay [3] turned out to be 83.

The compound `N#CCN1C(=O)N(Cc2cccnc2)S(=O)(=O)c2cscc21` yielded a cytotoxic concentration (CC50) in assay [1] of over 150 µM. In assay [2], this compound yielded a concentration giving a half-maximal response (EC50) of 200 nM. For the same compound, the SI in assay [3] is reported as over 750.

`CCN1C(=O)N(Cc2ccccc2)S(=O)(=O)c2cscc21`: in assay [1], the CC50 is over 775 µM. Further, a half-maximal effect in assay [2] (EC50) was put at 2500 nM. Besides, the SI in assay [3] was over 310.

For the compound `CN1C(=O)N(Cc2ccc(Cl)cc2)S(=O)(=O)c2cscc21`, in assay [1], the half-maximal cytotoxic concentration (CC50) stood at 417 µM. The compound also yielded an EC50 in assay [2] of over 417000 nM. Moreover, the SI in assay [3] is reported as under 1.

`O=C1N(Cc2ccccc2)c2cscc2S(=O)(=O)N1CCc1ccccc1` came in with a cytotoxic concentration (CC50) in assay [1] of 226 µM. Moreover, the EC50 in assay [2] turned out to be 10900 nM. Moreover, the SI in assay [3] is given as 21.

Consider `N#CCN1C(=O)N(Cc2cccc(F)c2)S(=O)(=O)c2cscc21`, for which it took 93.6 µM to reach half-maximal cytotoxicity in assay [1] (CC50). Also, in assay [2], a half-maximal effect (EC50) was put at 50 nM. For the same compound, the SI in assay [3] is 1872.

In assay [1], `CCN1C(=O)N(Cc2ccc(Cl)cc2)S(=O)(=O)c2cscc21` had a half-maximal cytotoxic concentration (CC50) of 273 µM. The compound also returned a 50% effective concentration (EC50) in assay [2] of over 273000 nM. The SI in assay [3] is on record as under 1.

In assay [1], `O=C1N(Cc2ccccc2)c2cscc2S(=O)(=O)N1Cc1ccccn1` registered a CC50 of 166 µM. In addition, the EC50 in assay [2] is 400 nM. Moreover, the SI in assay [3] was determined as 415.
